Columns and labels:
[1] = test system: Mus musculus; test: Ex vivo receptor occupancy of histamine H3 receptor expressed in wild type po dosed CF1 mouse brain after 2 hrs; format: functional
How it was run: (§1)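 Female wild-type and mdr1a (−/−) CF-1 mice given vehicle or compound po (0.1–3 mg/kg) and decapitated at 2 h. Coronal striatal sections (20 μm) incubated 10 min at room temperature with 400 pM tritiated quinazolinone H3 inverse agonist radioligand in sodium phosphate buffer. Nonspecific binding defined with 10 μM R-α-methylhistamine. Sections imaged 6 h by beta-Imager. Brain Occ90 obtained from occupancy versus brain concentration. Plasma Occ90 = brain Occ90/brain-to-plasma ratio.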

[2] = test system: LLC-PK1; test: Ratio of permeability from apical to basolateral side over basolateral to apical side in pig LLC-PK1 cells expressing mouse MDR1a; format: ADME, cell-based, Sus scrofa
[3] = Ratio of drug level in brain to plasma in Sprague-Dawley rat at 10 mg/kg, po after 2 hrs; format: ADME, organism-based; parameters: dose 10 mg/kg, route oral; conditions: read-out: BPR
How it was run: (§2)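 Male SD rats dosed orally at 10 mg/kg. Plasma, brain and CSF concentrations determined 2 h after dosing. Brain/plasma ratio taken from these levels. Mean of n = 3 animals.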

[4] = Oral bioavailability in Sprague-Dawley rat at 3 mg/kg; format: ADME, organism-based; conditions: in vivo
How it was run: (§3)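 Male SD rats, male Beagle dogs, male rhesus monkeys given single doses iv (PEG400/EtOH/H2O 50/10/40) or po by gavage (0.5% methylcellulose suspension). Rats 1 mg/kg iv and 3 mg/kg po; dogs and monkeys 0.3 mg/kg iv and 1 mg/kg po. Plasma sampled at multiple times up to 24 h, deproteinized with ethanol plus internal standard. Mean of n = 3 animals/dose.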

[5] = Drug level in Sprague-Dawley rat cerebrospinal fluid at 10 mg/kg, po after 2 hrs; format: ADME, organism-based; parameters: dose 10 mg/kg, route oral; conditions: read-out: Drug uptake; how it was run: as §2
[6] = Cmax in Sprague-Dawley rat at 1 mg/kg, iv and 3 mg/kg, po; format: ADME, organism-based; conditions: in vivo; how it was run: as §3
[7] = AUC (0 to infinity) in Sprague-Dawley rat at 3 mg/kg, po; format: ADME, organism-based; parameters: time infinity, dose 3 mg/kg, route oral; conditions: plasma; how it was run: as §3
[8] = target: Voltage-gated inwardly rectifying potassium channel KCNH2 (Homo sapiens, UniProt Q12809); test: Antagonist activity at human ERG in HEK293 cells assessed as inhibition of [35S]N-[(4R)-1'-[(2R)-6-cyano-1,2,3,4-tetrahydro-2-naphthalenyl]-3,4-dihydro-4-hydroxyspiro[2H-1-benzopyran-2,4'-piperidin]-6-yl]methanesulfonamide binding
Sequence of Voltage-gated inwardly rectifying potassium channel KCNH2 (Q12809 whole entry): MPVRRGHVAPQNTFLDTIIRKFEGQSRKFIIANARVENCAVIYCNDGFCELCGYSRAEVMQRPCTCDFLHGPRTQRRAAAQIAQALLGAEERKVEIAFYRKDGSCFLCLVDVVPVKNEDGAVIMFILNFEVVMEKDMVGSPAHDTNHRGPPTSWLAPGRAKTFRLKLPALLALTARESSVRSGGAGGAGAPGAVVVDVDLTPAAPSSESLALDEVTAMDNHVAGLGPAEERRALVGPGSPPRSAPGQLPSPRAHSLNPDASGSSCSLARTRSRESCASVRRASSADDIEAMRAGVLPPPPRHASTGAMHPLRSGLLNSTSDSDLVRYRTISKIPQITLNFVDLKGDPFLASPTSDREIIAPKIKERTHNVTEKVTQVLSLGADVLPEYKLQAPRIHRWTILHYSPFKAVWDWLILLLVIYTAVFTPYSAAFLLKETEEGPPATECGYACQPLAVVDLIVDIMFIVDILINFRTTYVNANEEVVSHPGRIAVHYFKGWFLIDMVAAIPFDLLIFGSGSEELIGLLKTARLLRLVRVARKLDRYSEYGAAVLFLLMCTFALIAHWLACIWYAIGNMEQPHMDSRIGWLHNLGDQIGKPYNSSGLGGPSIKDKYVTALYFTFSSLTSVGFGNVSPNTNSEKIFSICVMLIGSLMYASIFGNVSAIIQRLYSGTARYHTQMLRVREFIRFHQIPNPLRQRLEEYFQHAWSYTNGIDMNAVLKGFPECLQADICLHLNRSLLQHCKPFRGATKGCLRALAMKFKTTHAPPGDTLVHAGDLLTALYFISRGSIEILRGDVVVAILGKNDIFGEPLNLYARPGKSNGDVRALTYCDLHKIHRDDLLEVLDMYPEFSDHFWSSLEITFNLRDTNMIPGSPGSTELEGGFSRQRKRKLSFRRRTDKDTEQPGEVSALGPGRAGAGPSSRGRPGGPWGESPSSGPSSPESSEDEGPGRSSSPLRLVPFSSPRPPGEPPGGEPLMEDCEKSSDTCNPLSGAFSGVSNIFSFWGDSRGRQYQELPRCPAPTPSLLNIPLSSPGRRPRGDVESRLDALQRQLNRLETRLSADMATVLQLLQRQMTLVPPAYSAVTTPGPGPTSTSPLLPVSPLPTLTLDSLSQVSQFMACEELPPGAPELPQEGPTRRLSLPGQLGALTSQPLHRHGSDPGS

[9] = test system: Rattus norvegicus; test: Ex vivo receptor occupancy of histamine H3 receptor in Sprague-Dawley rat assessed as drug level in brain at 1 mg/kg, po after 2 hrs; format: functional
How it was run: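 Male SD rats given vehicle or 1 mg/kg compound by oral gavage and decapitated at 2 h. Striatal sections (20 μm) incubated 10 min at room temperature with 400 pM tritiated H3 inverse agonist radioligand in sodium phosphate buffer. Nonspecific binding defined with 10 μM R-α-methylhistamine. Beta-Imager exposure 6 h. Drug levels measured by LC-MS/MS.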

[10] = target: Histamine H1 receptor (Homo sapiens, UniProt P35367); test: Inhibition of human histamine H1 receptor
Sequence of Histamine H1 receptor (P35367 whole entry): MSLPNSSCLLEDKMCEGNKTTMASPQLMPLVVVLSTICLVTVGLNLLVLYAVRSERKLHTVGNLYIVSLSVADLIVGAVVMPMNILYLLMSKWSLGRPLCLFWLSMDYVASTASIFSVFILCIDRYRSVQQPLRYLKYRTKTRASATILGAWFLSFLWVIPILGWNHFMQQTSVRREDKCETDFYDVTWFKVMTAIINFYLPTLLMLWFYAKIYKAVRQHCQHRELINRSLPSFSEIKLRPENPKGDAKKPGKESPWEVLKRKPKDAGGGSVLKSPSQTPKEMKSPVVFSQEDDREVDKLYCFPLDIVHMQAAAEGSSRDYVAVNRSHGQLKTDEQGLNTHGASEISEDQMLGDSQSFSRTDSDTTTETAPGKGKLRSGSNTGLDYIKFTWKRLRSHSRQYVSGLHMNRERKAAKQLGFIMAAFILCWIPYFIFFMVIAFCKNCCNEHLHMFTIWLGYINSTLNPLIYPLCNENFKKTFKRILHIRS

[11] = Ex vivo drug level in wild type mdr1a (+/+) CF1 mouse plasma at 0.3 mg/kg, po after 2 hrs; format: ADME, organism-based; parameters: dose 0.3 mg/kg, route oral; conditions: read-out: Drug uptake
How it was run: (§4)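 Female mdr1a (+/+) and mdr1a (−/−) CF-1 mice dosed by oral gavage. Terminal blood and whole brain collected 2 h later. Brain homogenized by ultrasonication in 4 volumes water. Plasma and brain deproteinized with ethanol plus internal standard, then measured by LC-MS/MS (positive ESI, MRM). Mean ± SE, n = 3. Brain/plasma ratios calculated from mean values.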

[12] = test system: LLC-PK1; test: Ratio of permeability from apical to basolateral side over basolateral to apical side in pig LLC-PK1 cells expressing human MDR1; format: ADME, cell-based, Sus scrofa
[13] = test system: Mus musculus; test: Ex vivo receptor occupancy of histamine H3 receptor expressed in po dosed wild type CF1 mouse plasma assessed by brain occupancy/brain to plasma ratio after 2 hrs; format: functional; how it was run: as §1
[14] = target: T1, Histamine H3 receptor (Homo sapiens, UniProt Q9Y5N1); test: Antagonist activity at human cloned histamine H3 receptor expressed in CHO-K1 cells assessed as inhibition of R-alpha-methylhistamine-induced [35S]GTPgammaS binding; format: functional, cell-based
T1 sequence (Q9Y5N1 whole entry): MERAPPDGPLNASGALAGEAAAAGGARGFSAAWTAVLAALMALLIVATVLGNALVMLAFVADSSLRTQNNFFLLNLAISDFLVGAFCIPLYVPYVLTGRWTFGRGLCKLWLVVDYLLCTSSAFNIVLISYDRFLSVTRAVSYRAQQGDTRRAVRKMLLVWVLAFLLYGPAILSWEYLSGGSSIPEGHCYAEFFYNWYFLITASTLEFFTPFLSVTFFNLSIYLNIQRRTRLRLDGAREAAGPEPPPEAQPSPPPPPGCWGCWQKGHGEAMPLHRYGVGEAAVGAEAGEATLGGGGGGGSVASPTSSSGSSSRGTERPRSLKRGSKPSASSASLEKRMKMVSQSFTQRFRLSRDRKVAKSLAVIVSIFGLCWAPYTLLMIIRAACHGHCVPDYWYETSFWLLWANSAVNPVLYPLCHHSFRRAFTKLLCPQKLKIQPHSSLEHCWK

[15] = test system: Brain; test: Ex vivo drug level in wild type mdr1a (+/+) CF1 mouse brain at 0.3 mg/kg, po after 2 hrs; format: ADME, organism-based; parameters: dose 0.3 mg/kg, route oral; how it was run: as §4
[16] = target: T1, Histamine H3 receptor; test: Displacement of [3H]N-alpha-methylhistamine from human recombinant histamine H3 receptor expressed in CHO-K1 cells; format: cell-based
[17] = Plasma clearance in Beagle dog at 0.3 mg/kg, iv; format: ADME, organism-based, Canis lupus familiaris; parameters: dose 0.3 mg/kg, route intravenous; how it was run: as §3
[18] = target: Histamine H3 receptor (Rattus norvegicus, UniProt Q9QYN8); test: Displacement of [3H]N-alpha-methylhistamine from rat recombinant histamine H3 receptor expressed in HEK293 cells; format: cell-based
Sequence of Histamine H3 receptor (Rattus norvegicus, UniProt Q9QYN8) (Q9QYN8 whole entry): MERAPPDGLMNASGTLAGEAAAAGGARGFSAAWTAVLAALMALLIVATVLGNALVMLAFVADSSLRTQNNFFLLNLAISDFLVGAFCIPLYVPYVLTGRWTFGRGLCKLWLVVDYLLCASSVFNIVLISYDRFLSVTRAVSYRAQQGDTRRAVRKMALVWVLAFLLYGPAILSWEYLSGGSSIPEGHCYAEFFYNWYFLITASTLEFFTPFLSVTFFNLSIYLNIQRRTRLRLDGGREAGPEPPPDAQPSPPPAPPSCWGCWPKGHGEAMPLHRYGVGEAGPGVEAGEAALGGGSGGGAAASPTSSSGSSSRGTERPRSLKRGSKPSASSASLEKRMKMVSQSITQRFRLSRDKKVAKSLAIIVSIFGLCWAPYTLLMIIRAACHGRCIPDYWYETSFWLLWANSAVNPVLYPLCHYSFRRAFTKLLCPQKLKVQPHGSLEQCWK

[19] = Cmax in rhesus monkey at 0.3 mg/kg, iv and 1 mg/kg, po; format: ADME, organism-based, Macaca mulatta; conditions: in vivo; how it was run: as §3
[20] = AUC (0 to infinity) in Beagle dog at 1 mg/kg, po; format: ADME, organism-based, Canis lupus familiaris, Plasma; parameters: time infinity, dose 1 mg/kg, route oral; conditions: Beagle, plasma; how it was run: as §3
[21] = Cmax in Beagle dog at 0.3 mg/kg, iv and 1 mg/kg, po; format: ADME, organism-based, Canis lupus familiaris; conditions: in vivo; how it was run: as §3
[22] = test system: Mus musculus; test: Ex vivo receptor occupancy of histamine H3 receptor expressed in po dosed MDR1a deficient CF1 mouse plasma assessed by brain occupancy/brain to plasma ratio after 2 hrs; format: functional; how it was run: as §1
[23] = target: Histamine H4 receptor (Homo sapiens, UniProt Q9H3N8); test: Inhibition of human histamine H4 receptor
Sequence of Histamine H4 receptor (Q9H3N8 whole entry): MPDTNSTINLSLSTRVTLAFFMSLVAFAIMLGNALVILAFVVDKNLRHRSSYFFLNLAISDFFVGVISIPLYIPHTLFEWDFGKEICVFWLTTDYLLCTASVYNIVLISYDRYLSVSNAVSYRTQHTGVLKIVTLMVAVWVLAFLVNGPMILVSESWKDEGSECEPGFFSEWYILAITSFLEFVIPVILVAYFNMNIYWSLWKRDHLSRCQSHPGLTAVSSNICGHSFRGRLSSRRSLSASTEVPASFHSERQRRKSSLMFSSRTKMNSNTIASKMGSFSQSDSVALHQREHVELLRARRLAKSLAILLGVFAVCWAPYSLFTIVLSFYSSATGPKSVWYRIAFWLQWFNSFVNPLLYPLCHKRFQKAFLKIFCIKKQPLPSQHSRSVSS

[24] = test system: Rattus norvegicus; test: Increase in tele-methylhistamine level in po dosed Sprague-Dawley rat brain after 2 hrs relative to control; format: functional, organism-based
How it was run: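 Male SD rats given vehicle (0.5% methylcellulose) or compound po at 1, 3, 10 mg/kg, co-dosed with pargyline ip. Decapitated at 2 h and brains homogenized. tele-Methylhistamine measured by HPLC with fluorometry after solid-phase extraction. Mean ± SE from five experiments. Compared with vehicle by ANOVA with Dunnett's test.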

[25] = test system: Brain; test: Drug level in Sprague-Dawley rat brain at 10 mg/kg, po after 2 hrs; format: ADME, organism-based; parameters: dose 10 mg/kg, route oral; conditions: in vivo; how it was run: as §2
[26] = target: Histamine H2 receptor (Homo sapiens, UniProt P25021); test: Inhibition of human histamine H2 receptor
Sequence of Histamine H2 receptor (P25021 whole entry): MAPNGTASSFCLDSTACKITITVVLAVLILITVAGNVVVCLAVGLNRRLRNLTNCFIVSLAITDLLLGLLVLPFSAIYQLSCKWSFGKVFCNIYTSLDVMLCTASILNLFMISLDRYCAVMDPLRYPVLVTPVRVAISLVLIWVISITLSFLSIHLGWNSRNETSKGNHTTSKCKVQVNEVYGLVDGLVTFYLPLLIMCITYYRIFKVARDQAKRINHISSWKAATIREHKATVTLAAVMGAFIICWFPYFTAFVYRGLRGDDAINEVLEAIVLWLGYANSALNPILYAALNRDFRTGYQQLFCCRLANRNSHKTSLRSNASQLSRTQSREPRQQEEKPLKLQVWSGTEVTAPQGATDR

[27] = test system: Rhesus monkey; test: AUC (0 to infinity) in rhesus monkey at 1 mg/kg, po; format: ADME, organism-based, Macaca mulatta, Plasma; parameters: time infinity, dose 1 mg/kg, route oral; conditions: in vivo; how it was run: as §3
[28] = Ex vivo drug level in mdr1a (-/-) deficient CF1 mouse plasma at 0.3 mg/kg, po after 2 hrs; format: ADME, organism-based; parameters: dose 0.3 mg/kg, route oral; conditions: read-out: Drug uptake; how it was run: as §4
[29] = test system: Brain; test: Ex vivo drug level in mdr1a (-/-) deficient CF1 mouse brain at 0.3 mg/kg, po after 2 hrs; format: ADME, organism-based; parameters: dose 0.3 mg/kg, route oral; how it was run: as §4
[30] = Ratio of drug level in cerebrospinal fluid to brain in Sprague-Dawley rat at 10 mg/kg, po after 2 hrs; format: ADME, organism-based, CSF/Brain; parameters: dose 10 mg/kg, route oral; conditions: in vivo
[31] = Oral bioavailability in Beagle dog at 1 mg/kg; format: ADME, organism-based, Canis lupus familiaris; conditions: Beagle, in vivo; how it was run: as §3
[32] = Plasma concentration in Sprague-Dawley rat at 10 mg/kg, po after 2 hrs; format: ADME, organism-based; parameters: dose 10 mg/kg, route oral; how it was run: as §2
[33] = Ratio of drug level brain to plasma in mdr1a (-/-) deficient CF1 mouse at 0.3 mg/kg, po after 2 hrs; format: ADME, organism-based; parameters: dose 0.3 mg/kg, route oral; conditions: read-out: BPR; how it was run: as §4
[34] = Plasma clearance in Sprague-Dawley rat at 1 mg/kg, iv; format: ADME, organism-based; parameters: dose 1 mg/kg, route intravenous; how it was run: as §3
[35] = test system: Rhesus monkey; test: Oral bioavailability in rhesus monkey at 1 mg/kg; format: ADME, organism-based, Macaca mulatta; conditions: in vivo; how it was run: as §3
[36] = target: Histamine H3 receptor (Mus musculus, UniProt P58406); test: Displacement of [3H]N-alpha-methylhistamine from mouse recombinant histamine H3 receptor
Sequence of Histamine H3 receptor (Mus musculus, UniProt P58406) (P58406 whole entry): as the sequence (Q9QYN8 whole entry) above, with T15A, A286T, A290G, R387H, I389V counted along it

[37] = Ratio of drug level brain to plasma in wild type mdr1a (+/+) CF1 mouse at 0.3 mg/kg, po after 2 hrs; format: ADME, organism-based; parameters: dose 0.3 mg/kg, route oral; conditions: read-out: BPR; how it was run: as §4

With `Cc1nc2cccc(F)c2c(=O)n1-c1ccc(OC2CCN(C3CCC3)CC2)cc1` the Occ90 [1] was 0.28 nmol/g, the Ratio [2] was 1.8 and the Kp at 2 h [3] was 3.2. It also gave a bioavailability [4] of 53%, a concentration at 2 h [5] of 950 nM and a Cmax [6] of 1300 nM. The AUC(0-inf) [7] was 6.2 µM·h, the IC50 [8] was > 10 µM and the Activity [9] was >90%. For the same molecule, the IC50 [10] was > 10 µM, the concentration at 2 h [11] was 32 nM and the Ratio [12] was 1. The Occ90 [13] was 144 nM, the IC50 [14] was 0.55 nM and the Drug uptake [15] was 0.062 nmol/g. The Ki [16] was 6.8 nM, the clearance [17] was 44 mL/min/kg and the Ki [18] was 6 nM. The Cmax [19] was 380 nM, the AUC(0-inf) [20] was 0.05 µM·h and the Cmax [21] was 20 nM. The Occ90 [22] was 30 nM, the IC50 [23] was > 10 µM and the Activity [24] was “Dose-dependent effect”. The Drug uptake [25] was 7.6 nmol/g, the IC50 [26] was > 10 µM and the AUC [27] was 1.7 µM·h. For the same molecule, the concentration at 2 h [28] was 28 nM, the Drug uptake [29] was 0.26 nmol/g and the Ratio [30] was 0.13. For the same molecule, the bioavailability [31] was 4.8%, the concentration at 2 h [32] was 2400 nM and the Kp at 2 h [33] was 9.4. For the same molecule, the clearance [34] was 11 mL/min/kg, the F [35] was 37% and the Ki [36] was 8.4 nM. It also gave a Kp at 2 h [37] of 1.9.
